Source: ChEMBL document CHEMBL3751721, “Development of acridine derivatives as selective Mycobacterium tuberculosis DNA gyrase inhibitors” (Bioorg Med Chem, 2016)
≈ marks a conversion by molar mass, not a printed value. Calls of active or inactive are those of the source. No cut-off for these calls is given here.

Columns and labels:
[1] = molecular target: DNA gyrase subunit A/DNA gyrase subunit B (Mycobacterium tuberculosis (strain ATCC 25618 / H37Rv), UniProt P9WG45+P9WG47); experiment: Inhibition of Mycobacterium tuberculosis DNA gyrase assessed as inhibition of DNA supercoiling after 30 mins by electrophoresis
[2] = molecular target: DNA gyrase subunit B (Mycobacterium smegmatis) (UniProt P0C559); experiment: Inhibition of Mycobacterium smegmatis GyrB by ATPase assay; conditions: Mycolicibacterium smegmatis
[3] = molecular target: DNA gyrase (Staphylococcus aureus) (UniProt P0A0K8+P20831); experiment: Inhibition of Staphylococcus aureus DNA gyrase assessed as inhibition of DNA supercoiling; type: protein-complex assay
Escherichia coli = experiment: Inhibition of Escherichia coli DNA gyrase assessed as inhibition of DNA supercoiling
[4] = molecular target: DNA gyrase (Pseudomonas aeruginosa) (UniProt P48372+Q9I7C2); experiment: Inhibition of Pseudomonas aeruginosa DNA gyrase assessed as inhibition of DNA supercoiling; type: protein-complex assay
[5] = test system: Mycobacterium tuberculosis; experiment: Inhibition of Mycobacterium tuberculosis DNA topoisomerase 1 assessed as DNA relaxation at 50 uM
[6] = test system: Mycobacterium tuberculosis; experiment: Antimicrobial activity against Mycobacterium tuberculosis H37Rv ATCC 27294 after 28 days by alamar blue assay; type: functional; conditions: H37Rv ATCC 27294, 672 h
[7] = Cytotoxicity against mouse RAW264.7 cells assessed as inhibition of cell growth at 50 uM after 72 hrs by MTT assay; type: cell-based
Procedure, shortened: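 RAW 264.7 mouse macrophages exposed to compound at 50 µM for 72 h. Viability read by MTT conversion to formazan, reported as percent inhibition.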

DNA gyrase subunit B (Mycobacterium smegmatis), sequence (P0C559 2-675 limits assumed): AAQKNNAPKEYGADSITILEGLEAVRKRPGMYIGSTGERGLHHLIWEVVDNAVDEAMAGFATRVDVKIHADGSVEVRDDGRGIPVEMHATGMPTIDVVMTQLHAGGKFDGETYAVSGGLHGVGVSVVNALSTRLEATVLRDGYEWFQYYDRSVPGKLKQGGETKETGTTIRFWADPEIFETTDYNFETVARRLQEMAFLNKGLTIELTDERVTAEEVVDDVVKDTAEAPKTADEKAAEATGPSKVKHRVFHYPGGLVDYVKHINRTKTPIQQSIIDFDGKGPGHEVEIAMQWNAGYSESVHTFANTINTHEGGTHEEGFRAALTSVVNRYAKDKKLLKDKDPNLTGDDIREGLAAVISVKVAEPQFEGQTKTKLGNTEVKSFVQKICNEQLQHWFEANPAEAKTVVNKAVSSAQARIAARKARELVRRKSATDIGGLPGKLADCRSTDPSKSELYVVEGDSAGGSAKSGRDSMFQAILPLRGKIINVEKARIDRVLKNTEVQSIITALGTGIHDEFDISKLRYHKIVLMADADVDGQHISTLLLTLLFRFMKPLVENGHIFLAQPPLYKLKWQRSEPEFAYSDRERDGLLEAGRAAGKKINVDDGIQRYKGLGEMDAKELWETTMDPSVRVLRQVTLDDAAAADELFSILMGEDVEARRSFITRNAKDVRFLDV
DNA gyrase subunit A/DNA gyrase subunit B, sequence (P9WG45 whole entry): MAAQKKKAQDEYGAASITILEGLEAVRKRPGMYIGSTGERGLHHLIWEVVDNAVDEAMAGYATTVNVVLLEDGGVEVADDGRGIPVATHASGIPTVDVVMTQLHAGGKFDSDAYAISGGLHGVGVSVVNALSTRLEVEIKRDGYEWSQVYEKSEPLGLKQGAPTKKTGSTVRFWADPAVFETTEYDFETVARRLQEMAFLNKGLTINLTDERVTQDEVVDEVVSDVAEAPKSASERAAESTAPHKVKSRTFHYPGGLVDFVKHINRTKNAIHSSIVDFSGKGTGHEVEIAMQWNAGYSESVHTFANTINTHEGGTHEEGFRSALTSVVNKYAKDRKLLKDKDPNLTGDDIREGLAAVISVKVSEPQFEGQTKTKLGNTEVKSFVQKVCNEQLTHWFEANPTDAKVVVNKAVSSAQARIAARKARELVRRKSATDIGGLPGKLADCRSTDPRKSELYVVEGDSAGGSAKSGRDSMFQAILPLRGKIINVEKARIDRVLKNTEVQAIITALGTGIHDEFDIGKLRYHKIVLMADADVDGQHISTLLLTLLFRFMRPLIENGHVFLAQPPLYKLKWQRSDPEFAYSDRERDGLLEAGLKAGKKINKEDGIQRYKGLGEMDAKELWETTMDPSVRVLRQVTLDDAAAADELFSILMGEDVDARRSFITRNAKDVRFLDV
DNA gyrase subunit A/DNA gyrase subunit B, sequence (P9WG47 whole entry): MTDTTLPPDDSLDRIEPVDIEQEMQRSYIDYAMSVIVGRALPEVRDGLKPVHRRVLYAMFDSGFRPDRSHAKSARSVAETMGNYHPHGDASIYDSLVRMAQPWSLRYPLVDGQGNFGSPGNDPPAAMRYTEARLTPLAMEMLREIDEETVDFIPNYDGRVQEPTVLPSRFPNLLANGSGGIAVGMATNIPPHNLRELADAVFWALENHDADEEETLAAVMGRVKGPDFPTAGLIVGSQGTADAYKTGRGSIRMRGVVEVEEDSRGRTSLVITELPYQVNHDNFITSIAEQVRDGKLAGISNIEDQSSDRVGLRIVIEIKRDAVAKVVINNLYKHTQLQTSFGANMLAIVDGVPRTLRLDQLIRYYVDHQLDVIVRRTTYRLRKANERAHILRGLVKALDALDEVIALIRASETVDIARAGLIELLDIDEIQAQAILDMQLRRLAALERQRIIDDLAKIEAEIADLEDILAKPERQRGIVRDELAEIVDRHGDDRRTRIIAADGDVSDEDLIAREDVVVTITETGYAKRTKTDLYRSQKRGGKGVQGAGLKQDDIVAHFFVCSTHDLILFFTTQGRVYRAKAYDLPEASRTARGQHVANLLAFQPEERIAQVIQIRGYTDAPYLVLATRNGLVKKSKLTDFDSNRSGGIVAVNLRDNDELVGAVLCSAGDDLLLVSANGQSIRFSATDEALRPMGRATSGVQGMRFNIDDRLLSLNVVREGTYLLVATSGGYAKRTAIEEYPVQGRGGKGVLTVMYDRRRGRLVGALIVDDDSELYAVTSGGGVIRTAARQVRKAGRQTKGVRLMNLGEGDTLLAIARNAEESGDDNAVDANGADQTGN
DNA gyrase (Staphylococcus aureus), sequence (P0A0K8 2-644 limits assumed): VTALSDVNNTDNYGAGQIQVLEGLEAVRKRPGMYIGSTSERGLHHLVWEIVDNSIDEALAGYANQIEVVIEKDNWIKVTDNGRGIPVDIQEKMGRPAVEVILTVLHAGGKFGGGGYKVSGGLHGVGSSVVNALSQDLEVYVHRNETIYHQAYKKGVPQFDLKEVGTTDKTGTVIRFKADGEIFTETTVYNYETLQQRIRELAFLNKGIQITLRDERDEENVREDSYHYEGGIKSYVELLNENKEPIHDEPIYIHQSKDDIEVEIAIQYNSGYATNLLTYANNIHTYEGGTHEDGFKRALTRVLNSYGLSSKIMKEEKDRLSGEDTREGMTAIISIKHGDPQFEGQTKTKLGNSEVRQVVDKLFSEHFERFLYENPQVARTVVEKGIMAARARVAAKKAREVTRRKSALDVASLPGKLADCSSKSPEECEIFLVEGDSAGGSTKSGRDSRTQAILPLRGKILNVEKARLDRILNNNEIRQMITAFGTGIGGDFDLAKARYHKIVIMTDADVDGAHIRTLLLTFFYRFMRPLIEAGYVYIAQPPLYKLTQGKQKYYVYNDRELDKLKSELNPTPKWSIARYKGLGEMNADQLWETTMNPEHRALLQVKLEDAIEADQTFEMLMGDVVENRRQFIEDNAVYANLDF
DNA gyrase (Staphylococcus aureus), sequence (P20831 whole entry partner): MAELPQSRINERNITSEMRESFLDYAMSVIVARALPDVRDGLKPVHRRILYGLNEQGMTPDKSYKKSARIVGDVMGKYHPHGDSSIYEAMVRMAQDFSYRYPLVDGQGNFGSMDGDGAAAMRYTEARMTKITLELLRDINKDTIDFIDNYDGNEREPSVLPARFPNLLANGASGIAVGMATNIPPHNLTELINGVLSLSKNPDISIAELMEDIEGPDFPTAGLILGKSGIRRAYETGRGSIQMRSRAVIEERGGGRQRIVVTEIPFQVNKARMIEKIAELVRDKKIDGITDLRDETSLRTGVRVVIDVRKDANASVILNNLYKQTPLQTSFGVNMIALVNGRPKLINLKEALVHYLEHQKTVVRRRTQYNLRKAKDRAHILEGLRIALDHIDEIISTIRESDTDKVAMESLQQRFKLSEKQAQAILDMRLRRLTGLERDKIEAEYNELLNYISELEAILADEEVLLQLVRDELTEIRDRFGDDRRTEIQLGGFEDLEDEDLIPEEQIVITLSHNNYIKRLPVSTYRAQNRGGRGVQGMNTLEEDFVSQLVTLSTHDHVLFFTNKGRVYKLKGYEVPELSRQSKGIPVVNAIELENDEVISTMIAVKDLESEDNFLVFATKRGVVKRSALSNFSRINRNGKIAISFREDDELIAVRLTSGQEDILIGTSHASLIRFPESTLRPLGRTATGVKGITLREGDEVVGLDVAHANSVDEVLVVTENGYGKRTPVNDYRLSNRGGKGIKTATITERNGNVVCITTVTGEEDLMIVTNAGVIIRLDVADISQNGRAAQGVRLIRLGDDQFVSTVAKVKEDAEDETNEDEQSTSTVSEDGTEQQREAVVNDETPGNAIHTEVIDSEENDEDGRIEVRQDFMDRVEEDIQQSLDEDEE

SMILES | IC50 [1] | inhibition [2] | inhibition [3] | inhibition (Escherichia coli) | inhibition [4] | inhibition [5] | MIC [6] | inhibition at 72 h, 50 µM [7]
O=[N+]([O-])c1ccc(S(=O)(=O)Nc2ccc(Nc3c4ccccc4nc4ccc(Cl)cc34)cc2)cc1 | 8.1 µM | inactive | inactive | inactive | inactive | inactive | 24.8 µM (≈ 12.5 µg/mL) | 30.4%
Cc1ccc(NC(=O)Nc2ccc(Nc3c4ccccc4nc4ccc(C)cc34)cc2)cc1 | 29.6 µM | inactive | inactive | inactive | inactive | inactive | 57.8 µM (≈ 25 µg/mL) | 43.1%
Cc1ccc2nc3ccccc3c(Nc3ccc(NC(=S)Nc4ccc(Cl)cc4)cc3)c2c1 | 11.2 µM | inactive | inactive | inactive | inactive | inactive | 26.7 µM (≈ 12.5 µg/mL) | 26%
S=C(Nc1ccc(Cl)cc1)Nc1ccc(Nc2c3ccccc3nc3ccccc23)cc1 | 8.4 µM | inactive | inactive | inactive | inactive | inactive | 13.7 µM (≈ 6.25 µg/mL) | 12.5%
COc1c(N2C[C@@H]3CCCN[C@@H]3C2)c(F)cc2c(=O)c(C(=O)O)cn(C3CC3)c12 [MOXIFLOXACIN] |  |  |  |  |  |  | 1.26 µM (≈ 0.506 µg/mL) | 1.26%
CO[C@H]1/C=C/O[C@@]2(C)Oc3c(C)c(O)c4c(O)c(c(/C=N/N5CCN(C)CC5)c(O)c4c3C2=O)NC(=O)/C(C)=C\C=C\[C@H](C)[C@H](O)[C@@H](C)[C@@H](O)[C@@H](C)[C@H](OC(C)=O)[C@@H]1C [RIFAMPIN] | > 50 µM |  |  |  |  |  | 0.23 µM (≈ 0.189 µg/mL) | 
Cc1ccc(S(=O)(=O)Nc2ccc(Nc3c4ccccc4nc4ccc(Cl)cc34)cc2)cc1 | 22.8 µM | inactive | inactive | inactive | inactive | inactive | > 52.8 µM | 38.5%
CO[C@@H]1[C@@H](OC(N)=O)[C@@H](O)[C@H](Oc2ccc3c(O)c(NC(=O)c4ccc(O)c(CC=C(C)C)c4)c(=O)oc3c2C)OC1(C)C [NOVOBIOCIN] |  |  |  |  |  |  | > 50 µM | 
O=[N+]([O-])c1ccc(S(=O)(=O)Nc2ccc(Nc3c4ccccc4nc4ccccc34)cc2)cc1 | 22.4 µM | inactive | inactive | inactive | inactive | inactive | 24.6 µM (≈ 11.6 µg/mL) | 34.1%
Cc1ccc2nc3ccccc3c(Nc3ccc(NS(=O)(=O)c4ccc([N+](=O)[O-])cc4)cc3)c2c1 | 8.34 µM | inactive | inactive | inactive | inactive | inactive | 12.9 µM (≈ 6.25 µg/mL) | 27%
O=C(Nc1ccc(Cl)cc1)Nc1ccc(Nc2c3ccccc3nc3ccc(Cl)cc23)cc1 | 11.8 µM | inactive | inactive | inactive | inactive | inactive | 13.2 µM (≈ 6.25 µg/mL) | 17.1%
Cc1ccc(NC(=S)Nc2ccc(Nc3c4ccccc4nc4ccccc34)cc2)cc1 | 31.1 µM | inactive | inactive | inactive | inactive | inactive | > 57.5 µM | 27.4%
O=C(Nc1ccc(Nc2c3ccccc3nc3ccccc23)cc1)Nc1ccc([N+](=O)[O-])cc1 | 26.8 µM | inactive | inactive | inactive | inactive | inactive | 27.8 µM (≈ 12.5 µg/mL) | 19.2%
O=C(Nc1ccccc1)Nc1ccc(Nc2c3ccccc3nc3ccc(Cl)cc23)cc1 | 23.6 µM | inactive | inactive | inactive | inactive | inactive | 28.5 µM (≈ 12.5 µg/mL) | 27.7%
O=[N+]([O-])c1ccc(NC(=S)Nc2ccc(Nc3c4ccccc4nc4ccccc34)cc2)cc1 | 13.1 µM | inactive | inactive | inactive | inactive | inactive | 13.4 µM (≈ 6.25 µg/mL) | 20.8%
O=S(=O)(Nc1ccc(Nc2c3ccccc3nc3ccccc23)cc1)c1ccc(Cl)cc1 | 23.8 µM | inactive | inactive | inactive | inactive | inactive | 27.2 µM (≈ 12.5 µg/mL) | 34.2%
S=C(Nc1ccccc1)Nc1ccc(Nc2c3ccccc3nc3ccc(Cl)cc23)cc1 | 29.3 µM | inactive | inactive | inactive | inactive | inactive | 27.5 µM (≈ 12.5 µg/mL) | 11.7%
Cc1ccc(NC(=S)Nc2ccc(Nc3c4ccccc4nc4ccc(Cl)cc34)cc2)cc1 | 33.9 µM | inactive | inactive | inactive | inactive | inactive | > 53.3 µM | 25.5%
S=C(Nc1ccccc1)Nc1ccc(Nc2c3ccccc3nc3ccccc23)cc1 | 8.2 µM | inactive | inactive | inactive | inactive | inactive | 14.9 µM (≈ 6.25 µg/mL) | 29.2%
S=C(Nc1ccc(Cl)cc1)Nc1ccc(Nc2c3ccccc3nc3ccc(Cl)cc23)cc1 | 31.5 µM | inactive | inactive | inactive | inactive | inactive | > 51.1 µM | 6.7%
O=C(Nc1ccc(Nc2c3ccccc3nc3ccc(Cl)cc23)cc1)Nc1ccc([N+](=O)[O-])cc1 | 7.3 µM | inactive | inactive | inactive | inactive | inactive | 6.46 µM (≈ 3.13 µg/mL) | 45.9%
Cc1ccc2nc3ccccc3c(Nc3ccc(NC(=O)Nc4ccc(Cl)cc4)cc3)c2c1 | 11.4 µM | inactive | inactive | inactive | inactive | inactive | 27.6 µM (≈ 12.5 µg/mL) | 25.9%
NNC(=O)c1ccncc1 [ISONIAZID] | > 50 µM |  |  |  |  |  | 0.66 µM (≈ 0.0905 µg/mL) | 
